Assay results from ChEMBL document CHEMBL1156334, “New Angiopep-modified doxorubicin (ANG1007) and etoposide (ANG1009) chemotherapeutics with increased brain penetration” (J Med Chem, 2010).

Experiments:
[1] = system: Brain; test: Drug uptake in perfused mouse brain assessed as blood-brain transfer coefficient; format: ADME, tissue-based; details: in vivo
Outline: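 In situ brain perfusion was done in adult male CD-1 mice. Radiolabeled drug in Krebs/bicarbonate buffer (gassed 95% O2/5% CO2, pH 7.4, 37 °C) was infused into the carotid artery for 0.5, 1, 2 or 4 min, then washed out tracer-free for 60 s. Brain homogenate radioactivity was counted (γ or liquid scintillation) and expressed as apparent Vd. Vd versus time was fitted by least-squares regression.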

[2] = Cell cycle arrest in human U87MG cells assessed as accumulation at G0/G1 phase at 1 uM after 24 hrs by flow cytometry; format: functional, cell-based; details: U-87MG ATCC
Outline: (§1)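 Exponentially growing U87 MG cells in flasks were treated with drug or left untreated as controls. Cells were trypsinized, washed twice in PBS, fixed in 70% ice-cold ethanol, and stained with 50 μg/mL propidium iodide plus 0.5 mg/mL RNase in 10 mM Tris, 5 mM MgCl2. DNA content was measured by flow cytometry and given as % of cells per phase, from one representative of three experiments.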

[3] = Cytotoxicity against human U87MG cells after 48 hrs by [3H]thymidine incorporation assay; format: functional, cell-based, U-87MG ATCC; details: U-87 MG
Outline: (§2)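 Tumor cells were seeded at 5000 per well and exposed to increasing drug concentrations for 48 h. The medium was then aspirated and cells pulse-labeled for 2 h at 37 °C in fresh medium with 2 μCi/mL [methyl-3H]thymidine. Cells were harvested and tritium was counted by scintillation. Incorporation was plotted against concentration to estimate IC50.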

[4] = Cell cycle arrest in human U87MG cells assessed as accumulation at G2/M phase at 1 uM after 24 hrs by flow cytometry; format: functional, cell-based; details: U-87MG ATCC; outline: as §1
[5] = system: SK-HEP1; test: Cytotoxicity against human SKHEP1 cells after 48 hrs by [3H]thymidine incorporation assay; format: functional, cell-based; outline: as §2
[6] = system: NCI-H460; test: Cytotoxicity against human NCI-H460 cells after 48 hrs by [3H]thymidine incorporation assay; format: functional, cell-based; outline: as §2
[7] = Cell cycle arrest in human U87MG cells assessed as accumulation at S phase at 1 uM after 24 hrs by flow cytometry; format: functional, cell-based; details: U-87MG ATCC; outline: as §1
[8] = Cell cycle arrest in human U87MG cells assessed as accumulation at S phase at 33 nM after 24 hrs by flow cytometry; format: functional, cell-based; details: U-87MG ATCC; outline: as §1
[9] = Cell cycle arrest in human U87MG cells assessed as accumulation at G0/G1 phase at 33 nM after 24 hrs by flow cytometry; format: functional, cell-based; details: U-87MG ATCC; outline: as §1
[10] = Cell cycle arrest in human U87MG cells assessed as accumulation at G2/M phase at 33 nM after 24 hrs by flow cytometry; format: functional, cell-based; details: U-87MG ATCC; outline: as §1
[11] = Cell cycle arrest in human U87MG cells assessed as accumulation at G0/G1 phase at 100 nM after 24 hrs by flow cytometry; format: functional, cell-based; details: U-87MG ATCC; outline: as §1
[12] = Cell cycle arrest in human U87MG cells assessed as accumulation at S phase at 100 nM after 24 hrs by flow cytometry; format: functional, cell-based; details: U-87MG ATCC; outline: as §1
[13] = Cell cycle arrest in human U87MG cells assessed as accumulation at G2/M phase at 100 nM after 24 hrs by flow cytometry; format: functional, cell-based; details: U-87MG ATCC; outline: as §1
[14] = Cell cycle arrest in human U87MG cells assessed as accumulation at G2/M phase at 3 uM after 24 hrs by flow cytometry; format: functional, cell-based; details: U-87MG ATCC; outline: as §1
[15] = Cell cycle arrest in human U87MG cells assessed as accumulation at G0/G1 phase at 3 uM after 24 hrs by flow cytometry; format: functional, cell-based; details: U-87MG ATCC; outline: as §1
[16] = Cell cycle arrest in human U87MG cells assessed as accumulation at S phase at 3 uM after 24 hrs by flow cytometry; format: functional, cell-based; details: U-87MG ATCC; outline: as §1

SMILES	Kin [1]	Activity [2]	IC50 [3]	Activity [4]	IC50 [5]	IC50 [6]	Activity [7]	Activity [8]	Activity [9]	Activity [10]	Activity [11]	Activity [12]	Activity [13]	Activity [14]	Activity [15]	Activity [16]
COc1cccc2c1C(=O)c1c(O)c3c(c(O)c1C2=O)C[C@@](O)(C(=O)COC(=O)CCC(=O)NCCCC[C@H](NC(=O)CNC(=O)[C@H](CCCNC(=N)N)NC(=O)[C@H](CO)NC(=O)CNC(=O)CNC(=O)[C@H](Cc1ccc(O)cc1)NC(=O)[C@H](Cc1ccccc1)NC(=O)[C@H](Cc1ccccc1)NC(=O)[C@@H](NC(=O)CCC(=O)OCC(=O)[C@]1(O)Cc2c(O)c4c(c(O)c2[C@@H](O[C@H]2C[C@H](N)[C@H](O)[C@H](C)O2)C1)C(=O)c1c(OC)cccc1C4=O)C(C)O)C(=O)N[C@@H](CCCNC(=N)N)C(=O)N[C@@H](CC(N)=O)C(=O)N[C@@H](CC(N)=O)C(=O)N[C@@H](Cc1ccccc1)C(=O)N[C@@H](CCCCNC(=O)CCC(=O)OCC(=O)[C@]1(O)Cc2c(O)c4c(c(O)c2[C@@H](O[C@H]2C[C@H](N)[C@H](O)[C@H](C)O2)C1)C(=O)c1c(OC)cccc1C4=O)C(=O)N[C@H](C(=O)N[C@@H](CCC(=O)O)C(=O)N[C@@H](CCC(=O)O)C(=O)N[C@@H](Cc1ccc(O)cc1)C(=O)O)[C@@H](C)O)C[C@@H]3O[C@H]1C[C@H](N)[C@H](O)[C@H](C)O1 (some centres undefined)	31 10^-4ml/g/s	–	6 nM	–	4.6 nM	7.3 nM	–	10.1%	32.3%	57.3%	–	–	–	–	–	–
CC(=O)O[C@H]1C(=O)[C@@]2(C)[C@H]([C@H](OC(=O)c3ccccc3)[C@]3(O)C[C@H](OC(=O)[C@H](O)[C@@H](NC(=O)c4ccccc4)c4ccccc4)C(C)=C1C3(C)C)[C@]1(OC(C)=O)CO[C@@H]1C[C@@H]2O [PACLITAXEL]	6.9 10^-4ml/g/s	–	–	–	–	–	–	–	–	–	–	–	–	–	–	–

Now from value to compound, other results behind:

Kin [1]	SMILES	Activity [2]	IC50 [3]	Activity [4]	IC50 [5]	IC50 [6]	Activity [7]	Activity [8]	Activity [9]	Activity [10]	Activity [11]	Activity [12]	Activity [13]	Activity [14]	Activity [15]	Activity [16]
22 10^-4ml/g/s	COc1cc([C@@H]2c3cc4c(cc3[C@@H](O[C@@H]3O[C@@H]5CO[C@@H](C)O[C@H]5[C@H](O)[C@H]3OC(=O)CCCC(=O)NCCCC[C@H](NC(=O)CNC(=O)[C@H](CCCNC(=N)N)NC(=O)[C@H](CO)NC(=O)CNC(=O)CNC(=O)[C@H](Cc3ccc(O)cc3)NC(=O)[C@H](Cc3ccccc3)NC(=O)[C@H](Cc3ccccc3)NC(=O)[C@@H](NC(=O)CCCC(=O)O[C@H]3[C@H](O[C@@H]5c6cc7c(cc6[C@@H](c6cc(OC)c(OC(=O)CN(C)C)c(OC)c6)[C@H]6C(=O)OC[C@@H]65)OCO7)O[C@@H]5CO[C@@H](C)O[C@H]5[C@@H]3O)C(C)O)C(=O)N[C@@H](CCCNC(=N)N)C(=O)N[C@@H](CC(N)=O)C(=O)N[C@@H](CC(N)=O)C(=O)N[C@@H](Cc3ccccc3)C(=O)N[C@@H](CCCCNC(=O)CCCC(=O)O[C@H]3[C@H](O[C@@H]5c6cc7c(cc6[C@@H](c6cc(OC)c(OC(=O)CN(C)C)c(OC)c6)[C@H]6C(=O)OC[C@@H]65)OCO7)O[C@@H]5CO[C@@H](C)O[C@H]5[C@@H]3O)C(=O)N[C@H](C(=O)N[C@@H](CCC(=O)O)C(=O)N[C@@H](CCC(=O)O)C(=O)N[C@@H](Cc3ccc(O)cc3)C(=O)O)[C@@H](C)O)[C@H]3COC(=O)[C@H]23)OCO4)cc(OC)c1OC(=O)CN(C)C (some centres undefined)	25.7%	330 nM	70.8%	48 nM	148 nM	3.3%	–	–	–	–	–	–	–	–	–
2.5 10^-4ml/g/s	COc1cccc2c1C(=O)c1c(O)c3c(c(O)c1C2=O)C[C@@](O)(C(=O)CO)C[C@@H]3O[C@H]1C[C@H](N)[C@H](O)[C@H](C)O1 [DOXORUBICIN]	–	18 nM	–	10 nM	11 nM	–	–	–	–	30.8%	8.9%	59.9%	–	–	–
0.9 10^-4ml/g/s	COc1cc([C@@H]2c3cc4c(cc3[C@@H](O[C@@H]3O[C@@H]5CO[C@@H](C)O[C@H]5[C@H](O)[C@H]3O)[C@H]3COC(=O)[C@H]23)OCO4)cc(OC)c1O [ETOPOSIDE]	–	145 nM	–	62 nM	90 nM	–	–	–	–	–	–	–	87%	8.9%	4.2%
